“And” between values parts separate entries of the source, which are not always exact repeats. Equal entries are not always repeated.
Tests used:
Format in all cases: toxicity, cell-based
U2OS = assay: Multiplex assay against U2OS; conditions: human, number of replicates 2
Summary of the method: (§1)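 Live cells were stained at seeding with Hoechst33342, BioTracker Green Microtubule Cytoskeleton Dye, MitoTracker Red and Annexin V Alexa Fluor 680. Following compound addition, they were imaged on a CQ1 microscope at 37°C and 5% CO2 and gated by CellPathfinder machine learning into Hoechst high-intensity objects or normal cells, with normal cells split into healthy, pyknosed or fragmented nuclei and pyknosed cells into mitotic or apoptotic. Tubulin, mitochondrial-mass and membrane-permeability phenotypes are per cents of healthy-nucleus cells.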

HEK-293T = assay: Multiplex assay against HEK293T; conditions: human, number of replicates 2; summary of the method: as §1
Fibroblast = assay: Multiplex assay against human fibroblast; conditions: number of replicates 2; summary of the method: as §1
[1] = 12 h, 1 µM, compound concentration 1 uM
[2] = 12 h, 10 µM, compound concentration 10 uM
[3] = 24 h, 1 µM, compound concentration 1 uM
[4] = 24 h, 10 µM, compound concentration 10 uM
[5] = 48 h, 1 µM, compound concentration 1 uM
[6] = 48 h, 10 µM, compound concentration 10 uM

## COc1cc(N2CCN(C)CC2)ccc1Nc1ncc2c(n1)N(C)c1ccccc1C(=O)N2CC(F)(F)F
U2OS; [1]
  Population Apoptotic (%): 80% and 51%
  Population Fragmented Nuclei (%): 11% and 4%
  Population Healthy Nuclei (%): 76% and 82%
  Population Hoechst High Intensity Objects (%): 0%
  Population Membrane Permeable-Phenotype (%): 3%
  Population Mitotic Cells (%): 20% and 48%
  Population Normal (%): 100% and 99%
  Population Pyknosed Nuclei (%): 11% and 12%
  Population Tubulin-Different-Phenotype (%): 21% and 22%
U2OS; [2]
  Population Apoptotic (%): 64% and 53%
  Population Healthy Nuclei (%): 45% and 78%
  Population Hoechst High Intensity Objects (%): 0%
  Population Membrane Permeable-Phenotype (%): 17% and 28%
  Population Mitochondria Different-Phenotype (%): 58% and 54%
  Population Mitotic Cells (%): 35% and 46%
  Population Normal (%): 100%
  Population Pyknosed Nuclei (%): 37% and 19%
  Population Tubulin-Different-Phenotype (%): 88% and 85%
U2OS; [3]
  Population Apoptotic (%): 66% and 68%
  Population Healthy Nuclei (%): 69% and 83%
  Population Hoechst High Intensity Objects (%): 0%
  Population Membrane Permeable-Phenotype (%): 3% and 1%
  Population Mitochondria Different-Phenotype (%): 18% and 19%
  Population Mitotic Cells (%): 33% and 31%
  Population Normal (%): 100% and 99%
  Population Pyknosed Nuclei (%): 15% and 13%
  Population Tubulin-Different-Phenotype (%): 11% and 30%
U2OS; [4]
  Population Apoptotic (%): 73%
  Population Fragmented Nuclei (%): 15% and 6%
  Population Healthy Nuclei (%): 39% and 55%
  Population Hoechst High Intensity Objects (%): 0%
  Population Membrane Permeable-Phenotype (%): 30% and 44%
  Population Mitochondria Different-Phenotype (%): 69% and 73%
  Population Mitotic Cells (%): 26%
  Population Normal (%): 100%
  Population Pyknosed Nuclei (%): 45% and 37%
  Population Tubulin-Different-Phenotype (%): 92% and 95%
U2OS; [5]
  Population Apoptotic (%): 66% and 72%
  Population Healthy Nuclei (%): 62% and 84%
  Population Hoechst High Intensity Objects (%): 0%
  Population Membrane Permeable-Phenotype (%): 2% and 3%
  Population Mitochondria Different-Phenotype (%): 2% and 11%
  Population Mitotic Cells (%): 33% and 27%
  Population Normal (%): 100% and 99%
  Population Pyknosed Nuclei (%): 22% and 12%
  Population Tubulin-Different-Phenotype (%): 29% and 37%
U2OS; [6]
  Population Apoptotic (%): 83% and 86%
  Population Fragmented Nuclei (%): 26% and 11%
  Population Hoechst High Intensity Objects (%): 2% and 0%
  Population Membrane Permeable-Phenotype (%): 85% and 66%
  Population Mitochondria Different-Phenotype (%): 71% and 74%
  Population Mitotic Cells (%): 16% and 13%
  Population Normal (%): 97% and 99%
  Population Pyknosed Nuclei (%): 57% and 34%
  Population Tubulin-Different-Phenotype (%): 100% and 94%
HEK-293T; [1]
  Population Apoptotic (%): 31% and 35%
  Population Fragmented Nuclei (%): 3% and 2%
  Population Healthy Nuclei (%): 87% and 86%
  Population Hoechst High Intensity Objects (%): 5% and 6%
  Population Membrane Permeable-Phenotype (%): 3%
  Population Mitochondria Different-Phenotype (%): 20% and 16%
  Population Mitotic Cells (%): 68% and 64%
  Population Normal (%): 94% and 93%
  Population Pyknosed Nuclei (%): 9% and 10%
  Population Tubulin-Different-Phenotype (%): 86% and 78%
  Total Cell Count: 866 and 792
HEK-293T; [2]
  Population Apoptotic (%): 55% and 51%
  Population Fragmented Nuclei (%): 1% and 3%
  Population Healthy Nuclei (%): 81% and 83%
  Population Hoechst High Intensity Objects (%): 13% and 12%
  Population Membrane Permeable-Phenotype (%): 5% and 4%
  Population Mitochondria Different-Phenotype (%): 49% and 52%
  Population Mitotic Cells (%): 44% and 48%
  Population Normal (%): 86% and 87%
  Population Pyknosed Nuclei (%): 16% and 13%
  Population Tubulin-Different-Phenotype (%): 95%
  Total Cell Count: 412 and 483
HEK-293T; [3]
  Population Apoptotic (%): 27% and 32%
  Population Fragmented Nuclei (%): 3% and 5%
  Population Healthy Nuclei (%): 90% and 86%
  Population Hoechst High Intensity Objects (%): 7%
  Population Membrane Permeable-Phenotype (%): 2%
  Population Mitochondria Different-Phenotype (%): 8% and 9%
  Population Mitotic Cells (%): 72% and 67%
  Population Normal (%): 92%
  Population Pyknosed Nuclei (%): 5% and 7%
  Population Tubulin-Different-Phenotype (%): 68%
  Total Cell Count: 1356 and 1127
HEK-293T; [4]
  Population Apoptotic (%): 42% and 49%
  Population Fragmented Nuclei (%): 3% and 4%
  Population Healthy Nuclei (%): 80% and 83%
  Population Hoechst High Intensity Objects (%): 6% and 11%
  Population Membrane Permeable-Phenotype (%): 2% and 1%
  Population Mitochondria Different-Phenotype (%): 60% and 59%
  Population Mitotic Cells (%): 57% and 50%
  Population Normal (%): 93% and 88%
  Population Pyknosed Nuclei (%): 16% and 12%
  Population Tubulin-Different-Phenotype (%): 95%
  Total Cell Count: 451 and 561
HEK-293T; [5]
  Population Fragmented Nuclei (%): 10% and 14%
  Population Healthy Nuclei (%): 86% and 82%
  Population Hoechst High Intensity Objects (%): 11% and 10%
  Population Membrane Permeable-Phenotype (%): 4% and 6%
  Population Mitochondria Different-Phenotype (%): 2% and 0%
  Population Mitotic Cells (%): 82% and 95%
  Population Normal (%): 88% and 89%
  Population Pyknosed Nuclei (%): 3%
  Population Tubulin-Different-Phenotype (%): 51% and 48%
  Total Cell Count: 2136 and 2988
HEK-293T; [6]
  Population Apoptotic (%): 50% and 55%
  Population Fragmented Nuclei (%): 4% and 5%
  Population Healthy Nuclei (%): 79% and 83%
  Population Hoechst High Intensity Objects (%): 8% and 11%
  Population Membrane Permeable-Phenotype (%): 7% and 11%
  Population Mitochondria Different-Phenotype (%): 37% and 31%
  Population Mitotic Cells (%): 50% and 44%
  Population Normal (%): 91% and 88%
  Population Pyknosed Nuclei (%): 15% and 11%
  Population Tubulin-Different-Phenotype (%): 91% and 94%
  Total Cell Count: 580 and 656
Fibroblast; [1]
  Population Apoptotic (%): 50% and 44%
  Population Fragmented Nuclei (%): 14% and 10%
  Population Healthy Nuclei (%): 74% and 76%
  Population Hoechst High Intensity Objects (%): 0%
  Population Membrane Permeable-Phenotype (%): 1% and 2%
  Population Mitochondria Different-Phenotype (%): 1%
  Population Mitotic Cells (%): 50% and 55%
  Population Normal (%): 100%
  Population Pyknosed Nuclei (%): 10% and 13%
  Population Tubulin-Different-Phenotype (%): 32% and 20%
  Total Cell Count: 214 and 269
Fibroblast; [2]
  Population Apoptotic (%): 27% and 35%
  Population Fragmented Nuclei (%): 45% and 17%
  Population Healthy Nuclei (%): 40% and 66%
  Population Hoechst High Intensity Objects (%): 4% and 0%
  Population Membrane Permeable-Phenotype (%): 1% and 3%
  Population Mitochondria Different-Phenotype (%): 7% and 11%
  Population Mitotic Cells (%): 72% and 64%
  Population Normal (%): 95% and 100%
  Population Pyknosed Nuclei (%): 14% and 16%
  Population Tubulin-Different-Phenotype (%): 57% and 67%
  Total Cell Count: 330 and 243
Fibroblast; [3]
  Population Apoptotic (%): 75% and 29%
  Population Fragmented Nuclei (%): 17% and 18%
  Population Healthy Nuclei (%): 77% and 73%
  Population Hoechst High Intensity Objects (%): 0%
  Population Membrane Permeable-Phenotype (%): 1%
  Population Mitochondria Different-Phenotype (%): 1% and 3%
  Population Mitotic Cells (%): 25% and 70%
  Population Normal (%): 99% and 100%
  Population Pyknosed Nuclei (%): 5% and 8%
  Population Tubulin-Different-Phenotype (%): 33% and 18%
  Total Cell Count: 241 and 300
Fibroblast; [4]
  Population Apoptotic (%): 62% and 44%
  Population Fragmented Nuclei (%): 41% and 15%
  Population Healthy Nuclei (%): 47% and 69%
  Population Hoechst High Intensity Objects (%): 5% and 0%
  Population Membrane Permeable-Phenotype (%): 2%
  Population Mitochondria Different-Phenotype (%): 27% and 34%
  Population Mitotic Cells (%): 37% and 55%
  Population Normal (%): 94% and 100%
  Population Pyknosed Nuclei (%): 10% and 15%
  Population Tubulin-Different-Phenotype (%): 69% and 78%
  Total Cell Count: 294 and 218
Fibroblast; [5]
  Population Apoptotic (%): 70% and 45%
  Population Fragmented Nuclei (%): 23% and 16%
  Population Healthy Nuclei (%): 72% and 77%
  Population Hoechst High Intensity Objects (%): 0%
  Population Membrane Permeable-Phenotype (%): 2% and 1%
  Population Mitochondria Different-Phenotype (%): 1%
  Population Mitotic Cells (%): 30% and 55%
  Population Normal (%): 100% and 99%
  Population Pyknosed Nuclei (%): 4% and 6%
  Population Tubulin-Different-Phenotype (%): 17% and 10%
  Total Cell Count: 249 and 315
Fibroblast; [6]
  Population Apoptotic (%): 76% and 79%
  Population Fragmented Nuclei (%): 42% and 17%
  Population Healthy Nuclei (%): 50% and 72%
  Population Hoechst High Intensity Objects (%): 4% and 1%
  Population Membrane Permeable-Phenotype (%): 0% and 4%
  Population Mitochondria Different-Phenotype (%): 28% and 18%
  Population Mitotic Cells (%): 23% and 20%
  Population Normal (%): 95% and 98%
  Population Pyknosed Nuclei (%): 7% and 10%
  Population Tubulin-Different-Phenotype (%): 68% and 71%
  Total Cell Count: 288 and 232

Source: ChEMBL document CHEMBL5303300, “EUbOPEN Chemogenomics Library - Multiplex” (2023)
